Test results as given in ChEMBL document CHEMBL1122519, “Bispyridinamines: a new class of topical antimicrobial agents as inhibitors of dental plaque” (1984).

Columns and labels:
Streptococcus mutans [1] = experiment: Compound is evaluated for minimal bactericidal concentration against plaque formation for Streptococcus mutans; format: functional, organism-based
Procedure, shortened: (§1)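 Preformed in vitro plaques of S. mutans NCTC 10449 or A. viscosus M-100 were grown on ceramic hydroxylapatite under anaerobic conditions at 37 °C in sucrose-supplemented medium. Plaques were immersed for 30 min at 37 °C in compound at 0.3–20 mM, rinsed, and moved to broth containing bromocresol purple. Kill was judged by no acid production, no turbidity increase and no growth on plating at 48 h. Plaques were run in quadruplicate.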

Actinomyces viscosus = experiment: Compound is evaluated for minimal bactericidal concentration against plaque formation for Actinomyces viscosus; format: functional, organism-based; procedure, shortened: as §1
Streptococcus mutans [2] = experiment: Minimum plaque inhibitory concentration using a standard test organism, Streptococcus mutans OMZ-61; format: functional, organism-based
Procedure, shortened: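 Ceramic hydroxylapatite plates were soaked twice for 1 min each in compound at […] (aqueous), air-dried and rinsed, then hung in sucrose beef-extract medium (pH 7.0) inoculated with late-log S. mutans OMZ-61. Incubation was anaerobic at 37 °C for 24 h, and treatment plus reinoculation were repeated for a second 24 h. Plaque was stained with 1% FD&C Red No. 3 and scored visually. The value is the lowest concentration giving no plaque while medium growth matched control.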

[3] = Compound is evaluated for stain index; format: functional
Procedure, shortened: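 Ratio of the minimum concentration staining a plaque-free ceramic hydroxylapatite plate to the minimum plaque-inhibiting concentration, both run under the same conditions. Plates got two 1-min soaks (0.1–0.001%), each followed by air-drying, then a water rinse. They were then held 24 h anaerobically at 37 °C in sucrose beef-extract medium, with or without S. mutans OMZ-61, repeated once. Staining was 1-min 1% FD&C Red No. 3, scored visually.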

Escherichia coli [4] = experiment: Antimicrobial minimum inhibitory concentration against Escherichia coli AB1932-1; format: functional
Procedure, shortened: (§2)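 Serial twofold tube dilution in tryptose phosphate broth. Each compound was prepared as a 1000 μg/mL aqueous stock and diluted in double-strength broth, then 2×10^5 cells were added. Tubes were incubated aerobically at 37 °C for 24 h. The MIC was taken as the lowest concentration with no visible growth.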

Klebsiella pneumoniae = experiment: Minimum inhibitory concentration against Klebsiella pneumonia 39645; format: functional; procedure, shortened: as §2
Proteus mirabilis = experiment: Minimum antimicrobial inhibitory concentration against Proteus mirabilis MGH-1; format: functional; procedure, shortened: as §2
Escherichia coli [5] = experiment: Minimum inhibitory concentration against Escherichia coli (Vogel); format: functional; procedure, shortened: as §2
Pseudomonas aeruginosa = experiment: Minimum antimicrobial inhibitory concentration against Pseudomonas aeruginosa MGH-2; format: functional; procedure, shortened: as §2
Escherichia coli [6] = experiment: Antimicrobial minimum inhibitory concentration against Escherichia coli 100/B22; format: functional; procedure, shortened: as §2
Staphylococcus aureus = experiment: Minimum antimicrobial inhibitory concentration against Staphylococcus aureus; format: functional; procedure, shortened: as §2

MIC (Escherichia coli [4]) [µg/mL]	MIC (Klebsiella pneumoniae) [µg/mL]	MIC (Proteus mirabilis) [µg/mL]	MIC (Escherichia coli [5]) [µg/mL]	MIC (Pseudomonas aeruginosa) [µg/mL]	MIC (Escherichia coli [6]) [µg/mL]	MIC (Staphylococcus aureus) [µg/mL]	SMILES	Concentration (Streptococcus mutans [1]) [mM]	Concentration (Actinomyces viscosus) [mM]	Concentration (Streptococcus mutans [2]) [%]	Stain index [3]
2	2	3.9	1	15.6	2	0.5	Br.Br.CCCCCCCCCN=c1ccn(CCCCCCCn2ccc(=NCCCCCCCCC)cc2)cc1	2.86	7.16	0.004	1
2	2	3.9	3.9	7.8	2	1	Br.Br.CCCCCCCCCN=c1ccn(CCCCCCCCn2ccc(=NCCCCCCCCC)cc2)cc1	2.5	2.5	0.004	1
0.5	1	3.9	1	3.9	0.5	0.5	CCCCCCN=c1ccn(CCCCCCCCCCCCCCn2ccc(=NCCCCCC)cc2)cc1.Cl.Cl	1.4	2.8	0.004	1
1	3.9	31.3	2	31.3	2	0.2	Br.Br.CCCCCCN=c1ccn(CCCCCCCCCCn2ccc(=NCCCCCC)cc2)cc1	–	–	> 1	–
3.9	7.8	> 125	3.9	125	3.9	0.5	Br.Br.CCCCC(CC)CN=c1ccn(CCCCCCCn2ccc(=NCC(CC)CCCC)cc2)cc1 (centres undefined)	–	–	> 1	–
7.8	125	> 250	31.3	> 125	7.8	0.5	Br.Br.CCCCCCN=c1ccn(CCCCCCn2ccc(=NCCCCCC)cc2)cc1	–	–	1	–
1	1	7.8	2	31.3	1	0.5	Br.Br.CCCCCCCCN=c1ccn(CCCCCCCn2ccc(=NCCCCCCCC)cc2)cc1	–	–	0.005	–
7.8	> 125	> 125	62.5	125	31.3	1	Br.Br.CCCCC(CC)CN=c1ccn(CCCCn2ccc(=NCC(CC)CCCC)cc2)cc1 (centres undefined)	–	–	> 1	–
31.3	> 125	> 125	125	> 125	125	7.8	Br.Br.Clc1ccc(N=c2ccn(CCCCCn3ccc(=Nc4ccc(Cl)cc4)cc3)cc2)cc1	–	–	> 1	–
1	7.8	125	3.9	125	2	0.3	Br.Br.CCCCC(CC)CN=c1ccn(CCCCCCCCn2ccc(=NCC(CC)CCCC)cc2)cc1 (centres undefined)	–	–	0.004	–
125	> 500	> 500	125	> 500	250	31.3	Br.Br.N=c1ccn(CCCCCCCCn2ccc(=N)cc2)cc1	–	–	> 1	–
7.8	3.9	7.8	2	7.8	3.9	1	Br.Br.CCCCCCCCCCN=c1ccn(CCCCCCCCn2ccc(=NCCCCCCCCCC)cc2)cc1	–	–	0.01	–
62.5	> 62.5	62.5	31.3	> 62.5	> 62.5	7.8	Br.Br.CCCCCCCCCCCCN=c1ccn(CCCCCCCCn2ccc(=NCCCCCCCCCCCC)cc2)cc1	–	–	0.1	–
0.4	3	12.1	1.5	48.4	0.8	0.2	Br.Br.CCCCC(CC)CN=c1ccn(CCCCCCCCCCn2ccc(=NCC(CC)CCCC)cc2)cc1 (centres undefined)	–	–	0.003	–
0.5	2	15.6	1	31.3	0.5	0.2	CCCCCCCCN=c1ccn(CCCCCCn2ccc(=NCCCCCCCC)cc2)cc1.Cl.Cl	–	–	0.004	–
125	> 500	> 500	125	> 500	125	125	Br.Br.c1cn(CCCCn2ccc(=NC3CCCCC3)cc2)ccc1=NC1CCCCC1	–	–	> 1	–
2	3.9	> 125	3.9	> 62.5	2	0.2	CCCCCCCN=c1ccn(CCCCCCn2ccc(=NCCCCCCC)cc2)cc1.Cl.Cl	–	–	> 1	–
125	> 125	> 125	> 125	125	> 125	7.8	Br.Br.c1cn(CCCCCCCn2ccc(=NC3CCCCC3)cc2)ccc1=NC1CCCCC1	–	–	> 1	–
2	3.9	125	2	125	2	0.4	Br.Br.CCCCCCN=c1ccn(CCCCCCCCCn2ccc(=NCCCCCC)cc2)cc1	–	–	> 1	–
7.8	> 250	> 250	15.6	> 125	15.6	7.8	CS(=O)(=O)O.CS(=O)(=O)O.Clc1ccc(N=c2ccn(CCCCn3ccc(=Nc4ccc(Cl)cc4)cc3)cc2)cc1	–	–	> 1	–
2	3.9	2	2	7.8	7.8	1	Br.Br.CCCCCCCCCCN=c1ccn(CCCCCCn2ccc(=NCCCCCCCCCC)cc2)cc1	–	–	0.01	–
> 500	> 500	> 500	> 500	> 500	> 500	125	Br.Br.c1cn(CCCCCn2ccc(=NC3CCCCC3)cc2)ccc1=NC1CCCCC1	–	–	> 1	–
1	2	62.6	2	31.3	2	0.5	CCCCCCCN=c1ccn(CCCCCCCCn2ccc(=NCCCCCCC)cc2)cc1.Cl.Cl	–	–	0.1	–
> 62.5	> 62.5	> 62.5	> 62.5	> 62.5	> 62.5	15.6	Br.Br.CCCCCCCCCCCCN=c1ccn(CCCCCCCCCCn2ccc(=NCCCCCCCCCCCC)cc2)cc1	–	–	0.1	–
2	7.8	> 250	3.9	125	3.9	0.2	Br.Br.CCCCCCN=c1ccn(CCCCCCCCn2ccc(=NCCCCCC)cc2)cc1	–	–	> 1	–
